Measurements pooled from the literature.
Each line is one published result; the experiments were not run side by side.
Target: Sodium-dependent noradrenaline transporter (SLC6A2, Homo sapiens, UniProt P23975)

SMILES	assay	test system	conditions	inhibition [%]
O[C@@H]1[C@H](O)[C@@H]2C[C@@H]2[C@H]1n1cnc2c(NCc3cccc(Cl)c3)ncnc21	ligand displacement, radioligand		10 µM	35
N#Cc1cc(Cn2c(N3CCCC3)nc3ccccc32)ccc1F	ligand displacement		10 µM	39.4
Ic1cccc2cnccc12	ligand displacement, radioligand		10 µM	44
CCN(Cc1ccccc1C(F)(F)F)C(=O)C1CCN(S(=O)(=O)c2ccc3[nH]ncc3c2)CC1	ligand displacement, radioligand		10 µM	20
c1ccc(C2CCN(CCCCn3nnnc3C(c3ccccc3)c3ccccc3)CC2)cc1	transporter uptake, inhibitor	HEK293	1 µM	66.3
COc1cc(NC(C)=O)c(Cl)cc1C(=O)Nc1nccs1	cell-free assay		10 µM	1.8
O[C@@H]1[C@H](O)[C@@H]2C[C@@H]2[C@H]1n1cnc2c(NCCc3ccccc3)nc(C#Cc3ccccc3Cl)nc21	ligand displacement, radioligand		10 µM	24
Clc1ccc(C(c2ccccc2)c2nnnn2CCCCN2CCC(CCc3ccccc3)CC2)cc1 (stereo not drawn)	transporter uptake, inhibitor	HEK293	1 µM	72.4
O=C(Nc1ccc(S(=O)(=O)N2CCC(Cl)CC2)cc1)c1ccc([N+](=O)[O-])o1	ligand displacement, radioligand		10 µM	28
CN1CCN(CCCOc2ccc(=O)n(-c3ccc(Cl)c(Cl)c3)n2)CC1	ligand displacement		1 µM	14.4
Fc1ccc(C(c2ccc(F)cc2)c2nnnn2CCCCN2CCC(c3ccccc3)CC2)cc1	transporter uptake, inhibitor	HEK293	1 µM	64.4
COC(=O)c1ccc(-n2c(C)cc(C(=O)CSc3ccc(NC(C)=O)cc3)c2C)cc1	ligand displacement, radioligand		10 µM	50
